Bioassay records (PubChem)
Only some compounds are listed: those with a hit (about 4.2% of all), similar ones and a draw of the others.
KCNQ1 pot – potentiators or activators of human KCNQ1 potassium channel; P51787; CHO-K1 KCNQ1, thallium flux FluxOR fluorescence; stronger effect = higher value; B-score at 10 µM; actives 0.35% (n = 310,000); AID 2648;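 active = fluorescence ratio B-score, a plate-corrected score, at least three library SD, with initial intensity B-score within 5 SD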
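assay system = CHO-K1 cells stably expressing KCNQ1 | medium = assay buffer, equal DMSO in all wells | timing = 37 °C overnight plating, 90-min dark dye load, 20-min compound pretreatment | measured by = kinetic FluxOR thallium fluorescence, 10-s 1-Hz baseline, 110-s post-stimulus read | measure = fluorescence change relative to baseline, converted to B score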
KCNQ1 inh – inhibitors of human KCNQ1 potassium channel. P51787. CHO-K1 KCNQ1, FluxOR thallium flux fluorescence; stronger effect = higher value. B-score at 10 µM. actives 1.3% (n = 310,000). AID 2642;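 active = compounds whose thallium flux B-score, printed positive for inhibition, exceeds three library SD while starting fluorescence stays within three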;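 also: channel opened by potassium depolarization with thallium stimulus after 20 min compound exposure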
Mot1-301 SUMO – SUMOylation pathway inhibition by Mot1-301 growth rescue. AID 2716. growth rescue, % at 18.8 µM. S. cerevisiae Mot1-301 growth rescue, ATP luminescence, 38.5C; percent above DMSO median, 100 means doubled. actives 1% (n = 320,000);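 active = every valid replicate shows activation above 250% relative to neutral control wells; inactive = the rest, any valid replicate at or below 250%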
KCC2 mod – modulates chloride dependent transport by human KCC2 | AID 1456 | KCC2 cells, thallium flux FluoZin-2 fluorescence | B-score of Tl+ flux slope (higher = more flux/activation; lower = inhibition) at 10 µM | Q9H2X9 | actives 2.2% (n = 190,000);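 active = thallium flux slope and its plate-corrected score both differing from the plate sample mean at a set confidence after two filtering rounds, in either direction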;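 also: slope of fluorescence scaled to starting intensity during 10 to 20 s after thallium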
AI-2 QS modul – modulators of Vibrio harveyi AI-2 quorum sensing system | Vibrio harveyi JMH597 AI-2 luminescence/OD600 ratio, 9 h; stronger effect = lower value; strain lacks LuxN and CqsS sensors; 0 = neutral-control median | activity change, % at 7.5 µM | actives 0.4% (n = 300,000); in the data active = activity change below about -75%, passing the limit was not always enough;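 also: luminescence divided by OD600 gain over 9 h not by final OD600 alone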
hERG rescue – compounds protecting human hERG from proarrhythmic drug block; Q12809; CHO-hERG, FluxOR thallium flux, dofetilide IC70 present; activation (rescue from dofetilide block), less the hit threshold, % at 10 µM; actives 0.51% (n = 310,000); AID 1511;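 active = activation above the mean of controls blocked by dofetilide plus 5 SD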;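 also: thallium influx through hERG after potassium depolarization seen as dye fluorescence rise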
Numbers stand for hits; – = inactive; · = no result given.

SMILES	KCNQ1 pot	KCNQ1 inh	Mot1-301 SUMO	KCC2 mod	AI-2 QS modul	hERG rescue
Cc1ccccc1Cn1nc(C)c(NC(=O)c2ccccc2)c1C	–	–	–	–	–	7.6
CC(CC(=O)Nc1ncc([N+](=O)[O-])s1)c1ccccc1 (stereo not drawn)	–	11	–	·	–	–
CCn1c(C)nc2cc(-c3nnc(-c4c(-c5ccccc5)noc4C)o3)ccc21	–	–	–	·	–	34.3
COc1ccc(-c2cc(C(=O)NNC(=S)NC(=O)c3c(-c4ccccc4)noc3C)[nH]n2)cc1	–	–	–	–	–	–
O=C(CNC(=O)C1COc2ccccc2O1)Nc1ccc(F)c(F)c1 (stereo not drawn)	·	·	–	·	·	·
O=C(Nc1cccnc1)c1cn(-c2ccccc2)nc1-c1cccs1	–	–	–	–	–	–
COc1ccc(S(=O)(=O)N2CCCCCC2)cc1NC(=O)c1ccccc1	–	–	309	·	–	–
Cc1nc2ccccc2cc1OCc1ccc(Cl)cc1	–	–	–	–	–	–
O=c1c(-c2ccccc2)c(-c2ccccc2)oc2cc(O)cc(O)c12	–	13	–	·	–	–
Cc1ccc(NC(=O)C2C3CCC(O3)C2C(=O)O)cc1Cl (stereo not drawn)	–	–	355	·	–	–
COc1cccc(-c2nnc(N(C)C(=O)C3CCOC3)s2)c1 (stereo not drawn)	–	–	344	–	–	–
CCOC(=O)c1[nH]c(C)c(C(=O)O)c1C	·	·	·	–	·	·
COc1ccc(-c2csc(NC(=S)NC(=O)c3ccco3)n2)cc1Br	–	–	–	·	–	11
Cc1ccc(S(=O)(=O)Nc2c(C)cc(C)nc2Cl)cc1	–	–	–	·	–	–
Cc1cccc(NC(=O)c2cc(-c3cccnc3)nc3c(C)cccc23)n1	–	–	–	·	–	–
O=C(CCN1CCN(Cc2ccccc2)CC1)Nc1ccccc1Cl	–	–	326.7	–	–	–
COc1ccc2o/c(=N\O)c(C(=O)Nc3ccc(C)cc3)cc2c1	–	6	·	–	–	–
CSc1nc(-c2ccc(C)cc2)[nH]c1S(=O)(=O)c1ccccc1	–	–	·	–	–	–
CCCSc1nc(NCc2ccco2)c2c3c(sc2n1)COC(C)(C)C3	–	6	–	–	–	–
O=C(NC(=S)Nc1cccc(NC(=S)NC(=O)c2ccco2)n1)c1ccco1	–	–	–	–	–	–
Cc1csc(Nc2nc(N)c(C(=O)Nc3cc(Cl)ccc3F)o2)n1	–	–	–	·	–	–
O=C(Cc1ccc(Br)cc1)N/N=C/c1ccc(-c2cccc(C(=O)O)c2)o1	–	–	–	·	–	–
CSc1nc(NCc2ccco2)c2c3c(sc2n1)CN(C)CC3	–	–	–	–	–	–
O=C(CSc1nc2nc(-c3cccs3)cc(C(F)(F)F)c2c(=O)[nH]1)Nc1c(F)c(F)c(F)c(F)c1F	–	10	–	–	–	–
CCCCNC(=O)/C(C#N)=c1\s/c(=C\c2ccccc2OC(F)F)c(=O)n1CCCOC	–	7	–	–	–	–
SMILES	KCNQ1 pot	KCNQ1 inh	Mot1-301 SUMO	KCC2 mod	AI-2 QS modul	hERG rescue
O=C(c1ccccc1)c1c[nH]c(C(=O)NNc2ccccc2)c1	–	–	404	–	–	–
COc1cccc(/C=C2\SC(=S)N(NS(=O)(=O)c3ccc(C)cc3)C2=O)c1OC	–	–	–	·	–	–
O=C1NC(=S)S/C1=C/c1ccc(N2CCOCC2)o1	–	–	–	-7.7	–	–
Cc1c(Cl)cccc1NC(=S)N1CCCCCC1	–	–	–	·	–	–
Cc1cc(C)nc(NC(=O)c2ccc(OC(C)C)cc2)n1	–	–	284.0	·	–	–
O=C(Cn1c(COc2ccccc2)nc2ccccc21)Nc1cccc(Cl)c1	–	–	–	–	–	6.2
CC(C)CNC(=O)CSc1ccc(S(=O)(=O)N2CCN(C)CC2)cn1	·	·	–	·	·	·
COc1c(C)cccc1C(=O)NCc1ccc2c(c1)OCO2	–	–	–	·	–	–
CC(=O)c1c(-c2ccccc2)c2cc([N+](=O)[O-])ccc2[nH]c1=O	8	–	–	·	–	–
CCOc1cc(C2Nc3ccccc3C(=O)N2c2ccccc2OC)ccc1O (stereo not drawn)	–	–	–	–	–	19
CCOc1ccc(NC(=O)CSc2nnnn2-c2ccc(C(N)=O)cc2)cc1	–	–	264.0	·	–	–
Cc1ccc(CNCc2ccccc2Cl)cc1	–	–	–	–	–	–
O=C(c1ccc(-c2cccc(C(F)(F)F)c2)o1)N1CCCCCCC1	–	–	532.9	·	–	–
Clc1ccc(CNC2CCCC2)c(Cl)c1	–	–	–	–	–	–
CN(C(=O)COC(=O)c1cc(-c2ccccc2Cl)nc2ccccc12)C1CCS(=O)(=O)C1 (stereo not drawn)	–	–	–	–	–	–
CN(Cc1nc2ccccc2c(=O)[nH]1)C(=O)c1cc(C2CC2)nn1-c1ccccc1	·	·	–	·	·	·
COc1ccccc1-c1ccc(SCC(=O)NCCc2ccccc2)nn1	–	–	–	–	–	–
Cc1nn2c(NCc3ccccn3)c3c(nc2c1-c1ccccc1)CCC3	–	–	–	–	–	–
O=C(NCC1CCCO1)c1onc(CSc2ccc(F)c(F)c2)c1C(=O)O (stereo not drawn)	–	–	–	–	–	–
CC(=O)[C@@]1(O)CC[C@H]2[C@@H]3CCC4=CC(=O)CC[C@]4(C)[C@H]3CC[C@@]21C	–	–	–	–	–	–
Cc1c(C(=O)N2CCN(c3ncccn3)CC2)oc2ccc(Cl)cc12	·	·	–	·	·	·
O=[N+]([O-])c1ccc(NNC(=S)Nc2ccc(F)cc2)cc1	–	7	–	–	–	–
CCOC(=O)N1CCN(S(=O)(=O)c2ccc(OC)c(Cl)c2)CC1	–	–	–	–	–	–
Cc1c(Cl)c([N+](=O)[O-])nn1CC(=O)NCc1cccs1	–	–	–	–	–	4.8
CCc1ccc(CN(C)C(=O)c2cc(COc3ccc(OC)cc3Cl)on2)nc1	–	–	–	·	–	–
Cc1cccc(NC(=O)CSc2nnc(C)c(=O)n2N)c1	–	–	461.1	–	–	–
O=S(=O)(N/N=C\C=C\c1ccccc1)c1ccc(Br)cc1	–	–	–	·	-92	–
O=C(NCc1ccc(Cl)cc1)C1CCN(S(=O)(=O)c2cccnc2)CC1	–	–	–	·	-79.1	–
CCC(C(=O)NC(C)(C)C)N(Cc1ccccc1Cl)C(=O)c1snc(C(N)=O)c1N (stereo not drawn)	–	–	–	·	–	–
Cc1c(NC(=O)CN2C(=O)NC(C)(c3ccccc3)C2=O)c(=O)n(-c2ccccc2)n1C (stereo not drawn)	–	–	–	–	–	5.8
